Source: PubChem
Shown are actives, neighbours in structure and some others; about 1.6% of the full set was active somewhere.
NR2E3 ag-1: activates human NR2E3 receptor; inhibition of corepressor binding, % at 3.98 µM; Q9Y5X4; CHO-S Gal4-NCOR/VP16-NR2E3 two-hybrid, luciferase; 360,000 compounds, 0.35% hits;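 active = inhibition above the mean of all tested compounds plus 3 SD, cut at about 70% in these data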;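 note: 0% = DMSO with NR2E3 transfected cells and 100% = cells lacking NR2E3 construct; higher means lower luciferase signal from less NR2E3 corepressor binding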
PG9 Ab binder: small molecules binding HIV-1 gp120 antibody PG9. inhibition, % at 6.7 µM. TR-FRET gp120-PG9 antibody binding. AID 624416. 360,000 compounds, 0.43% hits; in the data active = inhibition above about 8.5%
VLA-4 inh: inhibition in a human VLA-4 binding assay; P13612; VLA-4 expressing cells, ligand binding flow cytometry; inhibition, % (about 7 µM as worked out from the volumes in the protocol); 330,000 compounds, 0.2% hits; AID 2557; in the data active = inhibition above about 50%
NR2E3 ag-2: agonists of human nuclear receptor NR2E3 | Q9Y5X4 | GST-NR2E3/biotin-RetCOR TR-FRET, 1536-well | inhibition of corepressor binding, % at 4.78 µM | 320,000 compounds, 0.12% hits | AID 2300;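 active = percent inhibition above the cutoff of mean plus 3 SD of all tested compounds, set per screening campaign, cut at about 20% in these data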;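 note: 0% = DMSO wells and 100% = biotin wells as full block of FRET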
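Material: NR2E3–RetCOR corepressor complex | Quantity: 1.35 nM GST-tagged NR2E3 final | Schedule: 5 h at 4 °C | Replication: Singlicate compound wells | Reagent: RetCOR corepressor, biotinylated, 7 nM | Controls: Biotin wells as high control, 0.6% DMSO wells as low control | Signal: TR-FRET, Eu(K)-anti-GST donor, streptavidin-D2 acceptor, ex 340, em 617/671 nm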
Rev-erbA mod: Rev-erb alpha (human) modulation; P20393; Rev-erbα–FITC-DNA binding, fluorescence polarization, 90 min; activity, % at 10 µM; 370,000 compounds, 0.79% hits;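 active = activity above about 14%, limit read from the data; passing the limit was not always enough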;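 note: 0% = DMSO wells with 35 nM protein and 100% = DMSO wells with 750 nM protein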
Target sequence (P20393 whole entry, looked up): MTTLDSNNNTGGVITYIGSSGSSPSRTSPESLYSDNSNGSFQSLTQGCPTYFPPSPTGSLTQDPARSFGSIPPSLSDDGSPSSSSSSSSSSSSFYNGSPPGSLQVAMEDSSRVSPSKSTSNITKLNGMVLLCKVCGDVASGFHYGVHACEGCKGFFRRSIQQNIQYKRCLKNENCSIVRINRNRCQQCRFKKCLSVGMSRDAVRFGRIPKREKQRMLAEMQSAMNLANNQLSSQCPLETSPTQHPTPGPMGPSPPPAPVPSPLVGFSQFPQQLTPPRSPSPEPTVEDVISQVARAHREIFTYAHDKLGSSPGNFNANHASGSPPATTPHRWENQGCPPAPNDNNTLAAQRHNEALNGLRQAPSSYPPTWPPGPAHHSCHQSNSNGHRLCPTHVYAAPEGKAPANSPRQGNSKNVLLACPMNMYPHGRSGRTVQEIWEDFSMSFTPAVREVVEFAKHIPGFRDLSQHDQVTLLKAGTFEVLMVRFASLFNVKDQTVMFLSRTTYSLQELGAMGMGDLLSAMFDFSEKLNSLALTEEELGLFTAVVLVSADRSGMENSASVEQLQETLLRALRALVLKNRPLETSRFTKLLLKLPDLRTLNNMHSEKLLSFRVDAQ
NR2E3 ag confirm: NR2E3 agonism confirmed in two-hybrid assay. CHO-S mammalian two-hybrid NR2E3-NCOR, luciferase luminescence. shares compounds with NR2E3 ag-1. 2,300 compounds, 51% hits. inhibition, % at 3.98 µM;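 active = average inhibition above a cutoff equal to the mean inhibition of all tested compounds plus one SD, cut at about 70% in these data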;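 note: 0% = DMSO in NR2E3 cells and 100% = DMSO in cells lacking NR2E3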
GAL4-VP16 luc: reduces GAL4-VP16 reporter signal in NR2E3 counterscreen; shares compounds with NR2E3 ag-1; inhibition, % at 3.98 µM; CHO-S GAL4-VP16 luciferase reporter, luminescence; 2,300 compounds, 29% hits; AID 624379;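 active = mean inhibition above a cutoff equal to the average over all tested compounds plus one standard deviation, cut at about 70% in these data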;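 note: luciferase from a UAS reporter driven by GAL4-VP16 transactivation; 0% = DMSO with VP16-transfected cells and 100% = DMSO with cells lacking VP16; higher means less reporter light so more repression of VP16 activity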
Numbers without * were called inactive; / = no result given.

SMILES	NR2E3 ag-1	PG9 Ab binder	VLA-4 inh	NR2E3 ag-2	Rev-erbA mod	NR2E3 ag confirm	GAL4-VP16 luc
CN(C)c1ccc(C=c2c3ccccc3n3c2c2c([n+]3C)CCCC2)cc1	96*	-14	/	/	17	100*	91*
CNC(=S)/N=C/NOCc1ccc(Cl)cc1Cl	58	-4	2	-2	1	82*	44
Cc1nc(C)c(C(=O)OCC(=O)Nc2cccc(C)c2C)s1	4	-1	4	4	1	/	/
CC(=O)c1cccc(NS(=O)(=O)c2ccc(-c3cc(C)no3)s2)c1	96*	-3	12	5	2	70*	60
CC(NNC(=S)N1CCN(c2ccccn2)CC1)c1nccc2ccccc12 (centres undefined)	83*	-1	/	/	-4	5	14
O=C(COC(=O)c1cc([N+](=O)[O-])ccc1N1CCOCC1)Nc1ccc(Cl)cn1	78*	-2	0	-1	8	82*	28
COc1ccc(NS(=O)(=O)c2ccc3oc(SCc4ccc(F)cc4)nc3c2)cc1	53	-3	6	1	-5	85*	69
Cc1ccc(S(=O)(=O)Nc2ccc(C(=O)N3CCCC3)cc2)cc1	11	-1	2	3	-5	/	/
COc1ccccc1CNS(=O)(=O)c1ccc(-c2cnc(C3CC3)o2)cc1	53	-1	3	2	3	29	41
Cc1cc(C(=O)Nc2ccc(Cl)cc2)c(C)n1-c1ccccc1	88*	0	12	1	-2	82*	55
CCCC[C@@H](CC)COC(=O)C(C#N)=C(c1ccccc1)c1ccccc1	/	/	/	/	-5	/	/
OCC1OC(n2cnc3c(NC4CCCC4)ncnc32)C(O)C1O (centres undefined)	-8	-2	0	7	5	/	/
O=C(NNC(=O)c1ccccc1F)c1cccc(S(=O)(=O)N2CCc3ccccc32)c1	81*	0	-4	/	11	85*	72*
COc1ccc(Cn2cc(COC(=O)NCC(C)C)nn2)cc1	/	/	/	/	0	/	/
CC(C)(C)OC(=O)NCCCc1ccc2c(c1)[C@]1(CCC[C@@H](OCc3ccccc3)[C@@H]1NC(=O)CCc1ccccc1)C(=O)N2Cc1ccccc1	/	/	/	/	5	/	/
COc1ccc(-c2noc(CCCCC(=O)N3CCN(c4cc(C)ccc4C)CC3)n2)cc1	99*	-1	/	/	-4	97*	84*
COc1cccc(CNC(=O)[C@H]2CCCN2C(=O)[C@H]2CCCN2C(=O)c2cccc3ccccc23)c1	/	-2	/	/	9	/	/
NC(=O)c1nnn(Cc2cc(Cl)c(C(=O)c3ccc(Cl)cc3)c(Cl)c2)c1N	91*	-2	/	/	3	96*	82*
CC(=O)c1cn(CCOc2ccccc2C)c2ccccc12	70*	-1	7	2	3	94*	79*
O=[N+]([O-])c1cccc2[nH]c(CNc3nc(N4CCOCC4)nc4c3ncn4-c3ccsc3)nc12	/	/	/	/	-7	/	/
CCOC(=O)CC[C@@]1(C(=O)OCC)C[C@@H](CC(=O)N2CCOCC2)C(=O)N2CCCC=C21	/	/	/	/	1	/	/
COc1ccccc1NC(=O)Cc1nn(C)c(=O)c2ccccc12	74*	/	3	1	/	73*	69
Cc1c(NC(=O)c2cc(CC(C)C)on2)c(=O)n(-c2ccccc2)n1C	4	1	22	3	5	/	/
C=CCN=C1NN=C(c2cc(C)n(CC=C)c2C)CS1	55	-1	0	-1	-7	55	32
Fc1ccc(-c2cc(-c3nnc4sc(-c5ccco5)nn34)[nH]n2)cc1	/	/	/	/	8	/	/
SMILES	NR2E3 ag-1	PG9 Ab binder	VLA-4 inh	NR2E3 ag-2	Rev-erbA mod	NR2E3 ag confirm	GAL4-VP16 luc
CCOC(=O)N1CCN(C(=O)C[C@H]2C[C@@]3(C(=O)OC)C(=C[C@H](C4CCCC4)O[C@@H]3C)N(CCC3=CCCCC3)C2=O)CC1	/	/	/	/	3	/	/
C/C(=N\NC(=S)NCc1ccccc1)c1ccccc1	56	-2	4	1	2	-36	-40
Cc1cc(=O)[nH]c(SCC(=O)Nc2ccc(F)cc2)c1C#N	-12	2	1	4	3	/	/
CC(C)(C)c1ccc(Oc2ccc(NC(=O)C3CC=CCC3C(=O)O)cc2)cc1 (centres undefined)	36	-1	-13	1	-3	/	/
Cc1coc2cc3oc(=O)c(CCC(=O)NC4CC4)c(C)c3cc12	70*	0	-9	0	-1	85*	54
COC(=O)[C@]12C[C@H](CC(=O)NCCCCc3ccccc3)C(=O)N(CCc3ccc(OC)c(OC)c3)C1=C[C@H](C(C)C)O[C@@H]2C1CC1	/	/	/	/	11	/	/
OC(c1ccc(Cl)c(F)c1)c1ncc(-c2ccc(Cl)cc2)[nH]1 (centres undefined)	68	0	/	/	-4	86*	66
Cc1cc(=O)[nH]c(SCC(=O)Nc2ccc3c(c2)CCC3)c1C#N	55	1	-4	0	1	39	41
CC(C)CN1C(=O)C[C@@]2(C(=O)N(C)c3ccc(NS(=O)(=O)C4CC4)cc32)C1c1ccccc1 (some centres undefined)	/	/	/	/	-1	/	/
C[C@@H]1[C@H](O)[C@@H](C)/C=C/C=C/C=C/C=C/C=C/C=C/C=C/[C@H](OC2O[C@H](C)[C@@H](O)[C@H](N)[C@@H]2O)C[C@@H]2O[C@](O)(C[C@@H](O)C[C@@H](O)[C@H](O)CC[C@@H](O)C[C@@H](O)CC(=O)O[C@H]1C)C[C@H](O)[C@H]2C(=O)O (some centres undefined)	/	/	/	/	-2	/	/
NS(=O)(=O)c1ccc(CCNc2nn3c(-c4ccc(F)c(Cl)c4)cnc3s2)cc1	62	0	/	/	-4	64	50
Nc1ncnc2c(C3OC(CO)C(O)C3O)scc12 (centres undefined)	100*	1	/	/	3	97*	96*
O=C(O)c1c(Cl)c(Cl)c(Cl)c(Cl)c1-c1c2cc(I)c(=O)c(I)c-2oc2c(I)c(O)c(I)cc12	/	/	/	/	-70	/	/
CCOC(=O)Cc1nc(N2CCCN(C(C)=O)CC2)c2c(C)c(C(=O)OCC)sc2n1	/	/	/	/	7	/	/
O=S1(=O)N[C@H](Cc2ccccc2)COc2cccc(N3CCCCC3)c21	/	0	/	/	2	/	/
CCCNC(=O)CSCc1nc(-c2ccc(SC)cc2)oc1C	82*	0	3	1	-5	78*	79*
CN(CC(=O)Nc1cccc(F)c1)C(=O)c1cc(S(=O)(=O)N2CCN(c3ccccc3)CC2)ccc1Cl	54	-1	17	2	1	37	44
Cc1cc(-c2nnc(SCC(=O)Nc3ccccc3F)n2N)n[nH]1	-19	1	-2	-3	1	/	/
CC(=NNC(=S)Nc1ccccc1Cl)c1ccccn1	86*	1	/	/	-2	-38	-17
Cn1ccc2ccc(-c3ccc4c(c3)[C@]3(CCC[C@@H](OCc5ccccc5)[C@@H]3NC(=O)CCc3ccccc3)C(=O)N4Cc3ccccc3)cc21	/	/	/	/	3	/	/
O=C(NCc1ccccn1)C1Nc2ccc(C(F)(F)F)cc2C2C=CCC12 (centres undefined)	97*	1	-2	2	-1	-8	21
Cc1ccc(-c2csc(NC(=O)c3ccccc3Cl)c2C(=O)O)cc1	-19	0	-12	3	-10	/	/
CC(=O)c1ccc(NS(=O)(=O)c2ccc(CC(C)C)cc2)cc1	64	3	-5	-1	-7	90*	69
CC(CN1CCN(CCOCCO)CC1)CN1c2ccccc2Sc2ccc(Cl)cc21 (centres undefined)	49	-1	/	/	-1	26	7
Cc1cc(C)nc(SCC(=O)Nc2ccc(N3CCOCC3)c(Cl)c2)n1	74*	0	-9	2	-4	89*	79*
